Reference: ChEMBL document CHEMBL1154403, “Serotypes, Clones, and Mechanisms of Resistance of Erythromycin-Resistant Streptococcus pneumoniae Isolates Collected in Spain” (2007)
Values after ≈ are worked out from the molar mass of the structure shown.

How the values were obtained:
Format in all cases: functional
[1] = system: Streptococcus pneumoniae; assay: Antibacterial activity against erythromycin-resistant Streptococcus pneumoniae by microdilution method
Procedure, shortened: (§1)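 Broth microdilution MICs per CLSI on all 125 erythromycin-resistant pneumococcal isolates, using Mueller-Hinton broth with 2 to 5% lysed horse blood in prepared panels. Example ranges: erythromycin 0.25 to 32 μg/ml, clindamycin 0.25 to 0.5 μg/ml, penicillin 0.03 to 8 μg/ml, telithromycin 0.015 to 32 μg/ml (separate panel). Quality control strain: S. pneumoniae ATCC 49619.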

[2] = system: Streptococcus pneumoniae; assay: Antibacterial activity against erythromycin-resistant Streptococcus pneumoniae assessed as percent resistant isolates by microdilution method; procedure, shortened: as §1
[3] = system: Streptococcus pneumoniae; assay: Antibacterial activity against erythromycin-resistant Streptococcus pneumoniae assessed as percent resistant isolates by CLSI breakpoint method
[4] = system: Streptococcus pneumoniae; assay: Antibacterial activity against erythromycin-resistant Streptococcus pneumoniae assessed as percent sensitive isolates by CLSI breakpoint method
[5] = system: Streptococcus pneumoniae; assay: Antibacterial activity against constitutive macrolide-lincosamide-streptogramin B-resistant Streptococcus pneumoniae isolates by double-disk diffusion method
Procedure, shortened: (§2)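 Macrolide resistance phenotype assigned by double-disk diffusion with erythromycin (15 μg) and clindamycin (2 μg) disks placed 12 mm apart, edge to edge. After incubation, a flattened clindamycin zone next to the erythromycin disk (D zone) marked inducible resistance. A conserved clindamycin zone marked the M phenotype.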

[6] = system: Streptococcus pneumoniae; assay: Antibacterial activity against inducible macrolide-lincosamide-streptogramin B-resistant Streptococcus pneumoniae isolates by double-disk diffusion method; procedure, shortened: as §2
[7] = system: Streptococcus pneumoniae; assay: Antibacterial activity against macrolide-resistant Streptococcus pneumoniae isolates by double-disk diffusion method; procedure, shortened: as §2
[8] = system: Streptococcus pneumoniae; assay: Antibacterial activity Streptococcus pneumoniae expressing erm(B) and/or mef genes at 0.25 ug/ml by broth microdilution method
Procedure, shortened: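 Clinical erythromycin-resistant pneumococcal isolates identified by bile solubility and optochin susceptibility. MICs were determined by CLSI broth microdilution in Mueller-Hinton broth with 2 to 5% lysed horse blood, using commercial prepared panels; telithromycin was tested on a separate panel across 0.015 to 32 μg/ml. S. pneumoniae ATCC 49619 served as quality control.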

[9] = system: Streptococcus pneumoniae; assay: Antibacterial activity against inducible macrolide-lincosamide-streptogramin B-resistant Streptococcus pneumoniae expressing erm(B) and tet(M) genes assessed as percent resistant isolates by broth microdilution method; procedure, shortened: as §1

SMILES	MIC [1] [µg/mL]	MIC50 [1] [µg/mL]	MIC90 [1] [µg/mL]	Activity [2] [%]	CLSI resistance breakpoint (MIC) [3]	Activity [4]	MIC [5] [µg/mL]	MIC [6] [µg/mL]	MIC [7] [µg/mL]	Activity [8] [%]	Activity [9] [%]
CC[C@H]1OC(=O)[C@H](C)[C@@H](O[C@H]2C[C@@](C)(OC)[C@@H](O)[C@H](C)O2)[C@H](C)[C@@H](O[C@@H]2O[C@H](C)C[C@H](N(C)C)[C@H]2O)[C@](C)(O)C[C@@H](C)CN(C)[C@H](C)[C@@H](O)[C@]1(C)O [AZITHROMYCIN]	> 4	> 4	> 4	100	>=2 ug ml-1	<=0.5 ug ml-1					
CO[C@@H]1[C@@H](O[C@@H]2O[C@H](C)[C@@H](O[C@H]3C[C@@](C)(O)[C@@H](OC(=O)CC(C)C)[C@H](C)O3)[C@H](N(C)C)[C@H]2O)[C@@H](CC=O)C[C@@H](C)[C@@H](O)/C=C/C=C/C[C@@H](C)OC(=O)C[C@H]1OC(C)=O [JOSAMYCIN]	> 2	> 2	> 2	87.2	>=4 ug ml-1	<=1 ug ml-1	> 2	> 2	≤ 0.5		
C[C@H]1COc2c(N3CCN(C)CC3)c(F)cc3c(=O)c(C(=O)O)cn1c23.C[C@H]1COc2c(N3CCN(C)CC3)c(F)cc3c(=O)c(C(=O)O)cn1c23.O [LEVOFLOXACIN]	> 4	1	1	4	>=8 ug ml-1	<=2 ug ml-1					
CN[C@H](CC(C)C)C(=O)N[C@H]1C(=O)N[C@@H](CC(N)=O)C(=O)N[C@H]2C(=O)N[C@H]3C(=O)N[C@H](C(=O)N[C@H](C(=O)O)c4cc(O)cc(O)c4-c4cc3ccc4O)[C@H](O)c3ccc(c(Cl)c3)Oc3cc2cc(c3O[C@@H]2O[C@H](CO)[C@@H](O)[C@H](O)[C@H]2O[C@H]2C[C@](C)(N)[C@H](O)[C@H](C)O2)Oc2ccc(cc2Cl)[C@H]1O [VANCOMYCIN]	1 (≈ 0.69 µM)	≤ 0.25	1 (≈ 0.69 µM)	0		<=1 ug ml-1					
CC[C@H]1OC(=O)[C@H](C)[C@@H](O[C@H]2C[C@@](C)(OC)[C@@H](O)[C@H](C)O2)[C@H](C)[C@@H](O[C@@H]2O[C@H](C)C[C@H](N(C)C)[C@H]2O)[C@](C)(O)C[C@@H](C)C(=O)[C@H](C)[C@@H](O)[C@]1(C)O [ERYTHROMYCIN]		> 32	> 32	100	>=1 ug ml-1	<=0.25 ug ml-1	> 32	≥ 4	2 (≈ 2.73 µM)		
CCC[C@@H]1C[C@@H](C(=O)N[C@@H]([C@H]2O[C@H](SC)[C@H](O)[C@@H](O)[C@H]2O)[C@H](C)Cl)N(C)C1 [CLINDAMYCIN]	> 0.5	> 0.5	> 0.5	87.2	>=1 ug ml-1	<=0.25 ug ml-1	> 0.5	> 0.5	≤ 0.25		
CC[C@H]1OC(=O)[C@H](C)C(=O)[C@H](C)[C@@H](O[C@@H]2O[C@H](C)C[C@H](N(C)C)[C@H]2O)[C@](C)(OC)C[C@@H](C)C(=O)[C@H](C)[C@H]2N(CCCCn3cnc(-c4cccnc4)c3)C(=O)O[C@]12C [TELITHROMYCIN]	0.03 (≈ 0.0369 µM)	0.03 (≈ 0.0369 µM)	0.25 (≈ 0.308 µM)	0	>=4 ug ml-1	<=1 ug ml-1				90	
COc1c(N2C[C@@H]3CCCN[C@@H]3C2)c(F)cc2c(=O)c(C(=O)O)cn(C3CC3)c12 [MOXIFLOXACIN]	> 1	≤ 0.25	≤ 0.25	2.4							
O=C(N[C@H](CO)[C@H](O)c1ccc([N+](=O)[O-])cc1)C(Cl)Cl [CHLORAMPHENICOL]	> 8	2 (≈ 6.19 µM)	> 8	34.4	>=8 ug ml-1	<=4 ug ml-1					
CN(C)[C@@H]1C(O)=C(C(N)=O)C(=O)[C@@]2(O)C(O)=C3C(=O)c4c(O)cccc4[C@@](C)(O)[C@H]3C[C@@H]12 [TETRACYCLINE]	> 4	> 4	> 4	77.6	>=8 ug ml-1	<=2 ug ml-1					90
CO/N=C(\C(=O)N[C@@H]1C(=O)N2C(C(=O)O)=C(COC(C)=O)CS[C@H]12)c1csc(N)n1 [CEFOTAXIME]	≤ 0.06	0.25 (≈ 0.549 µM)	0.5 (≈ 1.1 µM)	0.8	>=4 ug ml-1	<=1 ug ml-1					
